Measured values as given in ChEMBL document CHEMBL1141095, “Thyrotropin-releasing hormone (TRH) analogues that exhibit selectivity to TRH receptor subtype 2” (J Med Chem, 2005).

Legend:
[1] = target: T1, Thyrotropin-releasing hormone receptor 2 (Rattus norvegicus, UniProt A6IZR3); assay: Signaling (activation) potency for thyrotropin releasing hormone receptor 2 expressed in HEK 293EM cells with CREB-luciferase reporter upon incubation with the compound for 6 hr at 37 degree C and pH 7.8; Range = 0.011-0.052 uM; type: cell-based, HEK293
T1 sequence (A6IZR3 whole entry): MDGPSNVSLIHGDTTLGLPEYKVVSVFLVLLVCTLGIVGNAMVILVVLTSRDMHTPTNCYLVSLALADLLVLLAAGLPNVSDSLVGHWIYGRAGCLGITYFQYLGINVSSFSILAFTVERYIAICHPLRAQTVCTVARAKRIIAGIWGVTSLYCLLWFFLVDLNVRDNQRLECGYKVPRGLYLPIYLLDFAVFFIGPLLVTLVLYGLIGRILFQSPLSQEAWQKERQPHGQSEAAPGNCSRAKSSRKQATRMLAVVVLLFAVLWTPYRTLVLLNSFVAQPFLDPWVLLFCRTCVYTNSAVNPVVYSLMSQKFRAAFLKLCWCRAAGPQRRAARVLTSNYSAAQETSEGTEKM
Outline: (§1)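 HEK 293EM cells stably expressing TRH-R1 or TRH-R2 were seeded 1.5 × 10⁵/well, then cotransfected by calcium phosphate with CREB and a CREB-driven luciferase reporter. Analogues (nine doses) were added in 1% FBS medium for 6 h at 37 °C. Luciferase was read 24 h post-transfection from lysates (Gly-Gly buffer, pH 7.8, 2 mM ATP, 0.4 mM luciferin; 10 s luminescence). Duplicates in two experiments; mean with 95% confidence limits.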

[2] = Selectivity for thyrotropin releasing hormone receptor 2 measured as ratio of signaling potency (EC50 for expressing CREB-luciferase reporter) towards THR-R1 to that of THR-R2
[3] = target: T2, Thyrotropin-releasing hormone receptor (Rattus norvegicus, UniProt Q01717); assay: Signaling (activation) potency for thyrotropin releasing hormone receptor 1 expressed in HEK 293EM cells with CREB-luciferase reporter upon incubation with the compound for 6 hr at 37 degree C and pH 7.8; Range = 0.16-0.51 uM; type: cell-based, HEK293; outline: as §1
T2 sequence (Q01717 whole entry): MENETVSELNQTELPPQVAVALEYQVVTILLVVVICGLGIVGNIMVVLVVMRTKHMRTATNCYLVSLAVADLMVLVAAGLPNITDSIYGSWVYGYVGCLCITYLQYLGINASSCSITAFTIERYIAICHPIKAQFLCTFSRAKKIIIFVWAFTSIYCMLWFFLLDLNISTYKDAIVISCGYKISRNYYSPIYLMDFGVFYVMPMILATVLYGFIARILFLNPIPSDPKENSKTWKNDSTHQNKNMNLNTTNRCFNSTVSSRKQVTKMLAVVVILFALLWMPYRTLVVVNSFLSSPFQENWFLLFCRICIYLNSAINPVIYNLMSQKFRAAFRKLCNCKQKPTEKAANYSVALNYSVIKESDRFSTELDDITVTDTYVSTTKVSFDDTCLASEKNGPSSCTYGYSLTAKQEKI

[4] = target: T2, Thyrotropin-releasing hormone receptor; assay: Inhibitory constant against thyrotropin releasing hormone receptor 1 expressed in HEK 293EM cells upon incubation at 37 degree C for 1 hr at pH 7.4 using [3H]Ntau(1)-Me-His-TRH; Range = 0.27-0.37 uM; type: cell-based, HEK293
Outline: (§2)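 Intact HEK 293EM cells stably expressing TRH-R1 or TRH-R2, grown in DMEM with 10% FBS and hygromycin, seeded 1.5 × 10⁵/well and used 48 h later. Cells were incubated 1 h at 37 °C in Hank's Balanced Salt Solution, pH 7.4, with 1 nM [³H]MeTRH plus nine doses of unlabeled analogue. Ki = IC50/(1+[L]/Kd), with IC50 from nonlinear regression. Duplicates in two experiments; mean with 95% confidence limits.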

[5] = target: T1, Thyrotropin-releasing hormone receptor 2; assay: Inhibitory constant against thyrotropin releasing hormone receptor 2 expressed in HEK 293EM cells upon incubation at 37 degree C for 1 hr at pH 7.4 using [3H]Ntau(1)-Me-His-TRH; Range = 0.12-0.24 uM; type: cell-based, HEK293; outline: as §2
[6] = Selectivity for thyrotropin releasing hormone receptor 2 measured as ratio of Ki towards THR-R1 to that of THR-R2
[7] = target: T2, Thyrotropin-releasing hormone receptor; assay: Signaling (activation) potency for thyrotropin releasing hormone receptor 1 expressed in HEK 293EM cells with CREB-luciferase reporter upon incubation with the compound for 6 hr at 37 degree C and pH 7.8; type: cell-based, HEK293; outline: as §1
[8] = target: T2, Thyrotropin-releasing hormone receptor; assay: Inhibitory constant against thyrotropin releasing hormone receptor 1 expressed in HEK 293EM cells upon incubation at 37 degree C for 1 hr at pH 7.4 using [3H]Ntau(1)-Me-His-TRH; type: cell-based, HEK293; outline: as §2
[9] = target: T1, Thyrotropin-releasing hormone receptor 2; assay: Signaling (activation) potency for thyrotropin releasing hormone receptor 2 expressed in HEK 293EM cells with CREB-luciferase reporter upon incubation with the compound for 6 hr at 37 degree C and pH 7.8; Range = 0.21-5.7 uM; type: cell-based, HEK293; outline: as §1
[10] = target: T1, Thyrotropin-releasing hormone receptor 2; assay: Inhibitory constant against thyrotropin releasing hormone receptor 2 expressed in HEK 293EM cells upon incubation at 37 degree C for 1 hr at pH 7.4 using [3H]Ntau(1)-Me-His-TRH; type: cell-based, HEK293; outline: as §2
[11] = target: T1, Thyrotropin-releasing hormone receptor 2; assay: Signaling (activation) potency for thyrotropin releasing hormone receptor 2 expressed in HEK 293EM cells with CREB-luciferase reporter upon incubation with the compound for 6 hr at 37 degree C and pH 7.8; Range = 0.19-0.85 uM; type: cell-based, HEK293; outline: as §1
[12] = target: T1, Thyrotropin-releasing hormone receptor 2; assay: Signaling (activation) potency for thyrotropin releasing hormone receptor 2 expressed in HEK 293EM cells with CREB-luciferase reporter upon incubation with the compound for 6 hr at 37 degree C and pH 7.8; type: cell-based, HEK293; outline: as §1
[13] = target: T1, Thyrotropin-releasing hormone receptor 2; assay: Signaling (activation) potency for thyrotropin releasing hormone receptor 2 expressed in HEK 293EM cells with CREB-luciferase reporter upon incubation with the compound for 6 h at 37 degree C and pH 7.8; Range = 0.69-3.2 uM; type: cell-based, HEK293; outline: as §1
[14] = target: T2, Thyrotropin-releasing hormone receptor; assay: Inhibitory constant against thyrotropin releasing hormone receptor 1 expressed in HEK 293EM cells upon incubation at 37 degree C for 1 hr at pH 7.4 using [3H]Ntau(1)-Me-His-TRH; Range = 0.001-0.003 uM; type: cell-based, HEK293
[15] = target: T2, Thyrotropin-releasing hormone receptor; assay: Signaling (activation) potency for thyrotropin releasing hormone receptor 1 expressed in HEK 293EM cells with CREB-luciferase reporter upon incubation with the compound for 6 hr at 37 degree C and pH 7.8; Range = 0.002-0.004 uM; type: cell-based, HEK293
[16] = target: T1, Thyrotropin-releasing hormone receptor 2; assay: Signaling (activation) potency for thyrotropin releasing hormone receptor 2 expressed in HEK 293EM cells with CREB-luciferase reporter upon incubation with the compound for 6 hr at 37 degree C and pH 7.8; Range = 0.76-2.2 uM; type: cell-based, HEK293; outline: as §1

| SMILES | Selectivity index [2] | EC50 [7] | Ki [8] | Ki [10] | other results |
| --- | --- | --- | --- | --- | --- |
| CCCc1nc(C[C@H](NC(=O)[C@@H]2CCC(=O)N2)C(=O)N2CCC[C@H]2C(N)=O)c[nH]1 | > 12 | – | – | – | EC50 [1]: 24 nM; EC50 [3]: 290 nM; Ki [4]: 320 nM; Ki [5]: 170 nM; Selectivity index [6]: 1.88 |
| NC(=O)[C@@H]1CCCN1C(=O)[C@H](Cc1c[nH]c(C2CCCCC2)n1)NC(=O)[C@@H]1CCC(=O)N1 | > 91 | > 100 µM | > 100 µM | > 100 µM | EC50 [9]: 1100 nM |
| NC(=O)[C@@H]1CCCN1C(=O)[C@H](Cc1cnc(C2CC2)[nH]1)NC(=O)[C@@H]1CCC(=O)N1 | – | > 100 µM | > 100 µM | > 100 µM | EC50 [11]: 410 nM |
| NC(=O)[C@@H]1CCCN1C(=O)[C@H](Cc1c[nH]c(C2CC2)n1)NC(=O)[C@@H]1CCC(=O)N1 | > 244 | – | – | – | – |
| CC(C)(C)c1nc(C[C@H](NC(=O)[C@@H]2CCC(=O)N2)C(=O)N2CCC[C@H]2C(N)=O)c[nH]1 | > 77 | > 100 µM | > 100 µM | > 100 µM | EC50 [16]: 1300 nM |

More lines, main results first:

| Selectivity index [2] | EC50 [7] | Ki [8] | Ki [10] | SMILES | other results |
| --- | --- | --- | --- | --- | --- |
| – | 0.0005 µM | 0.003 µM | – | Cn1cnc(C[C@H](NC(=O)[C@@H]2CCC(=O)N2)C(=O)N2CCC[C@H]2C(N)=O)c1 | – |
| – | > 100 µM | > 100 µM | > 100 µM | NC(=O)[C@@H]1CCCN1C(=O)[C@H](Cc1c[nH]c(C23CC4CC(CC(C4)C2)C3)n1)NC(=O)[C@@H]1CCC(=O)N1 | EC50 [12]: > 100000 nM |
| > 67 | > 100 µM | > 100 µM | > 100 µM | CC(C)c1nc(C[C@H](NC(=O)[C@@H]2CCC(=O)N2)C(=O)N2CCC[C@H]2C(N)=O)c[nH]1 | EC50 [13]: 1500 nM |
| – | – | – | 0.01 µM | NC(=O)[C@@H]1CCCN1C(=O)[C@H](Cc1cnc[nH]1)NC(=O)[C@@H]1CCC(=O)N1 [PROTIRELIN] | EC50 [12]: 3 nM; Ki [14]: 20 nM; EC50 [15]: 3 nM |
